From ChEMBL document CHEMBL4402602, “Discovery of (2R)-N-[3-[2-[(3-Methoxy-1-methyl-pyrazol-4-yl)amino]pyrimidin-4-yl]-1H-indol-7-yl]-2-(4-methylpiperazin-1-yl)propenamide (AZD4205) as a Potent and Selective Janus Kinase 1 Inhibitor” (J Med Chem, 2020)
Values after ≈ are worked out from the molar mass of the structure shown.

Legend:
[1] = target: T1, Tyrosine-protein kinase JAK1 (Homo sapiens, UniProt P23458); test: Inhibition of recombinant human N-terminal GST-tagged JAK1 (866 to 1154 residues) expressed in insect cells using FITC-labeled C6-KKHTDDGYMPMSPGVA-NH peptide as substrate after 10 mins in presence of 5 mM ATP by caliper mobility shift assay
T1 sequence (P23458 whole entry, the tested form may be a part): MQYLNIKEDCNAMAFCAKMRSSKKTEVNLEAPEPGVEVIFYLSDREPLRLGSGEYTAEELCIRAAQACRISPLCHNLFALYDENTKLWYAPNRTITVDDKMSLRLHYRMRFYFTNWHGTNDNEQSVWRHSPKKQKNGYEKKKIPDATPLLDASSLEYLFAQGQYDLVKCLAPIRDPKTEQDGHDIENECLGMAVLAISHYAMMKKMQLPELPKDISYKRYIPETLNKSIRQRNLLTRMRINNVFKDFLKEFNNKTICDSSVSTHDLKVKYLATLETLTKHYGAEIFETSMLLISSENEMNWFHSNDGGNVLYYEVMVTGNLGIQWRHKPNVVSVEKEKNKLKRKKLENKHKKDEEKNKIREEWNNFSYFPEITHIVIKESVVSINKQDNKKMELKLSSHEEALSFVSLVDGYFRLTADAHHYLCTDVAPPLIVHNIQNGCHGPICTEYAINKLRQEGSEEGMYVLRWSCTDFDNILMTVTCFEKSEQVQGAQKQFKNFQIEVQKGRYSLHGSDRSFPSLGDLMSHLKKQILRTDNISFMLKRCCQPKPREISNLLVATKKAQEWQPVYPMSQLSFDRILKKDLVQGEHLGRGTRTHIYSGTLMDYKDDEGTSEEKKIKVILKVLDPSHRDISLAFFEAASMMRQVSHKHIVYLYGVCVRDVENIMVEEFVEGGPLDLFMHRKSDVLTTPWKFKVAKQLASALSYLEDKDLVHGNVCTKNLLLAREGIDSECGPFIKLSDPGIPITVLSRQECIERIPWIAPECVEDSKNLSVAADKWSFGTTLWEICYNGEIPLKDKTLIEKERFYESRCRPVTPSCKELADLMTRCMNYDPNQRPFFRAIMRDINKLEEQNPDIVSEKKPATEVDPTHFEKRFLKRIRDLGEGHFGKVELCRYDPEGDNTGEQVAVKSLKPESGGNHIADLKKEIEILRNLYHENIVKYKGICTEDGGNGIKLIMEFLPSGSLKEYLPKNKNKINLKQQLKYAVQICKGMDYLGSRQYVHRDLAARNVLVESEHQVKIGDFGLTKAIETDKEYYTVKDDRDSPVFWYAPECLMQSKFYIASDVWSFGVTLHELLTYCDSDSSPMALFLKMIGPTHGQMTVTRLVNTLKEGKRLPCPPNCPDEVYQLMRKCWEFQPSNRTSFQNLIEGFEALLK

[2] = target: Tyrosine-protein kinase JAK2 (Homo sapiens, UniProt O60674); test: Inhibition of recombinant human N-terminal GST-tagged JAK2 (831 to 1132 residues) expressed in insect cells using 5FAM-labeled GEEPLYWSFPAKKK-NH2 peptide as substrate after 10 mins in presence of 5 mM ATP by caliper mobility shift assay
Tyrosine-protein kinase JAK2, sequence (O60674 whole entry, the tested form may be a part): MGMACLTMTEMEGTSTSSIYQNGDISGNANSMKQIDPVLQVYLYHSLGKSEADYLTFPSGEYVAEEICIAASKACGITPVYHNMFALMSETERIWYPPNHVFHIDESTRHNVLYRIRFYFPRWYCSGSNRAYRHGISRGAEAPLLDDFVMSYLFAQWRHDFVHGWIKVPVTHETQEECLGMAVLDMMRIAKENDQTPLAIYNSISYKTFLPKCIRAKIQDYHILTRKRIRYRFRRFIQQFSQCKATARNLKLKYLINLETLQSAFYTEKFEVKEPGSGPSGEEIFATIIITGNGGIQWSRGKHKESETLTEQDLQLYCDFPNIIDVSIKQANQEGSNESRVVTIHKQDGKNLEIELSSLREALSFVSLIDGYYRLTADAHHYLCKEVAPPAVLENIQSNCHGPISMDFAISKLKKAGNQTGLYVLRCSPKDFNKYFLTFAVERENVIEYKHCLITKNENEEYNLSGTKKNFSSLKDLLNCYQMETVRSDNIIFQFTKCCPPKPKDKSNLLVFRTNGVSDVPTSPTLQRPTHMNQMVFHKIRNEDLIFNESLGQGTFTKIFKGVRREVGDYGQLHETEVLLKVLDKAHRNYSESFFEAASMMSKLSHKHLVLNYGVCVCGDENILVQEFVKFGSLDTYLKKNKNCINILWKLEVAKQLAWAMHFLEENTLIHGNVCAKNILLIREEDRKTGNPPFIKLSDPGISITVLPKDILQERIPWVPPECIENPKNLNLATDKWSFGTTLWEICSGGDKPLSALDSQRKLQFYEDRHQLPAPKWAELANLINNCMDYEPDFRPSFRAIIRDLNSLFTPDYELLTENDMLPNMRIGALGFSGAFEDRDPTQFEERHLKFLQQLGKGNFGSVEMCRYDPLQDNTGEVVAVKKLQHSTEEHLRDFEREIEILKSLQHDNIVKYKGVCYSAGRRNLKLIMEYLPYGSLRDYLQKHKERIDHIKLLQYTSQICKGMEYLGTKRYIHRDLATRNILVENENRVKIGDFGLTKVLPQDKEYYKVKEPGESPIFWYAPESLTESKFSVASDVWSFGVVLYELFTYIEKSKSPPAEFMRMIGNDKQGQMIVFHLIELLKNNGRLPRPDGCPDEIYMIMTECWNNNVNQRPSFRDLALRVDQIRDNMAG

Homo sapiens = organism: Homo sapiens; test: Selectivity index, ratio of IC50 for inhibition of recombinant human N-terminal GST-tagged JAK2 (831 to 1132 residues) expressed in insect cells using 5FAM-labeled GEEPLYWSFPAKKK-NH2 peptide as substrate after 10 mins in presence of 5 mM ATP by caliper mobility shift assay to IC50 for inhibition of …
[3] = target: T1, Tyrosine-protein kinase JAK1; test: Inhibition of JAK1 in human NCI-H1975 cells assessed as decrease in STAT3 phosphorylation measured after 1 hr by ELISA; type: cell-based
Procedure, shortened: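 Cellular mode-of-action assay in NCI-H1975 cells measuring inhibition of STAT3 phosphorylation. IC50 values are geometric means of at least two independent experiments.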

[4] = target: Voltage-gated inwardly rectifying potassium channel KCNH2 (Homo sapiens, UniProt Q12809); test: Inhibition of human ERG
Voltage-gated inwardly rectifying potassium channel KCNH2, sequence (Q12809 whole entry): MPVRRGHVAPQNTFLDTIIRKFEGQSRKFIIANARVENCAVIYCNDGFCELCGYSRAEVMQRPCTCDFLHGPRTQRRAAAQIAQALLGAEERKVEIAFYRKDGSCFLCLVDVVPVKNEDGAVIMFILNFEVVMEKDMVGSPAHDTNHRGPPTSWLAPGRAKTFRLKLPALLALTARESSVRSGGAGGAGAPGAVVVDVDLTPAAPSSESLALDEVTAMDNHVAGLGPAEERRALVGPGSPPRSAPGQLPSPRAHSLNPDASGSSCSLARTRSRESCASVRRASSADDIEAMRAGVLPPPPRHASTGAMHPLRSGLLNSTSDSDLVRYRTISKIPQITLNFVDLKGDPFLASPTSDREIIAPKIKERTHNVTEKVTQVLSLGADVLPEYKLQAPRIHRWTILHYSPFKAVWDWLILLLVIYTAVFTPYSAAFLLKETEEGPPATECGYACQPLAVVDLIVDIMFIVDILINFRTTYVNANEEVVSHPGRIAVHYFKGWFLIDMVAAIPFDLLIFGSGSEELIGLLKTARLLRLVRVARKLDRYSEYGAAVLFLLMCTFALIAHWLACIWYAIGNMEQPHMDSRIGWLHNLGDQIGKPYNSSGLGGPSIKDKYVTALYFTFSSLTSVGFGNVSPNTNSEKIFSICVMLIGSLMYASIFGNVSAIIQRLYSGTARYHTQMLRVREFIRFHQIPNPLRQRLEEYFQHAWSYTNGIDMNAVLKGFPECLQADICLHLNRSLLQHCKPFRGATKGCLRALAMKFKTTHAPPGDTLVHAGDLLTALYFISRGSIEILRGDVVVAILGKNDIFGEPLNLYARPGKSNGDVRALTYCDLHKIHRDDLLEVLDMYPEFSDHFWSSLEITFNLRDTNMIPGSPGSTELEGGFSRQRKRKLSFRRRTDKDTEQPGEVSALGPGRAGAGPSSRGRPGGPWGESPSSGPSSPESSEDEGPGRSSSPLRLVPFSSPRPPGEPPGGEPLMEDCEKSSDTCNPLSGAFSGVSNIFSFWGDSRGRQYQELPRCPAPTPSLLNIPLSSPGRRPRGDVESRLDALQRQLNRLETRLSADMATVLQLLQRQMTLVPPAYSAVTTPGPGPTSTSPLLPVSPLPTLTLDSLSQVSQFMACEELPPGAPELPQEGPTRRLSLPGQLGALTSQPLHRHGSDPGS

[5] = Solubility of compound at pH 7.4; type: physicochemical; details: buffer

SMILES | IC50 [1] | IC50 [2] | IC50 [3] | solubility [5] | Ratio IC50 (Homo sapiens) | IC50 [4]
Cc1cnc(NC(=O)C2CC2)nc1-c1c[nH]c2c(NC(=O)C(C)(C)N3CCN(C)CC3)cccc12 | 1700 nM | > 30000 nM | – | > 1000 µM | > 18 | –
Cc1ccc(C(=O)Nc2cccc3c(-c4nc(NC(=O)C5CC5)ncc4C)c[nH]c23)c(C)n1 | 43 nM | 2500 nM | – | 2 µM (≈ 0.881 µg/mL) | 58 | –
COc1nn(C)cc1Nc1ncc(C)c(-c2c[nH]c3c(NC(=O)[C@@H](C)N4CCN(C)CC4)cccc23)n1 | – | – | 130 nM | – | 540 | > 100000 nM
COc1nn(C)cc1Nc1ncc(Cl)c(-c2c[nH]c3c(NC(=O)[C@@H](C)N4CCN(C)CC4)cccc23)n1 | – | – | 60 nM | – | 257 | 22000 nM
Cc1cnc(Nc2cnn(C)c2)nc1-c1c[nH]c2ccccc12 | 70 nM | 380 nM | – | – | 5 | –
Cc1cnc(NC(=O)C2CC2)nc1-c1c[nH]c2c(NC(=O)CN3CCN(C)CC3)cccc12 | 460 nM | > 30000 nM | – | 230 µM (≈ 103 µg/mL) | > 65 | –
COc1nn(C)cc1Nc1ncc(F)c(-c2c[nH]c3c(NC(=O)[C@@H](C)N4CCN(C)CC4)cccc23)n1 | – | – | 120 nM | – | 347 | > 33000 nM

The next lines start with results.

IC50 [1] | IC50 [2] | IC50 [3] | solubility [5] | SMILES | Ratio IC50 (Homo sapiens) | IC50 [4]
2200 nM | > 30000 nM | – | – | Cc1cnc(NC(=O)C2CC2)nc1-c1c[nH]c2c(NC(=O)CN(C)C)cccc12 | > 13 | –
– | 30000 nM | 80 nM | – | Cc1cnc(Nc2cccnc2F)nc1-c1c[nH]c2c(NC(=O)[C@@H](C)N3CCN(C)CC3)cccc12 | > 1110 | 10000 nM
20 nM | 2400 nM | – | – | N#CC[C@H]([C@H]1CCN(c2cccc(Cl)c2C#N)C1)n1cc(-c2ncnc3[nH]ccc23)cn1 | 120 | –
260 nM | > 30000 nM | – | 0.1 µM (≈ 0.0483 µg/mL) | COc1nn(C)cc1Nc1ncc(C)c(-c2c[nH]c3c(C(=O)Nc4ccc(C)nc4C)cccc23)n1 | > 115 | –
